Screens from PubChem.
PfG6PD inh: PfG6PD (Plasmodium falciparum) enzyme inhibition; PfGluPho enzyme, NADPH resazurin-diaphorase fluorescence; inhibition, % at 20 µM; 350,000 compounds, 0.78% hits;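 active = inhibition reaching at least a set limit at 20 µM in the primary screen, cut at about 59% in these data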;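 also: 0% = DMSO wells with substrate and 100% = DMSO wells lacking glucose-6-phosphate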
L major viab: inhibitors of Leishmania major promastigote growth; Leishmania major promastigotes, resazurin fluorescence viability; inhibition, % at 10 µM; 200,000 compounds, 9% hits; AID 1063;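 also: promastigotes grown with compound for 44 hours at 28 °C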
G6PDH counter: L. mesenteroides G6PDH inhibition counter-screen. Purified L. mesenteroides G6PDH, diaphorase/resazurin coupled fluorescence, 45 min. inhibition, % at 5 µM. 200,000 compounds, 0.12% hits
Diaph inh CS: counter-screen for diaphorase-based assays: diaphorase inhibitors and chemical oxidizers; diaphorase resazurin-to-resorufin fluorescence, NADH, 16 min; bacterial (C. kluyveri) enzyme, not human; inhibition, % at 20 µM; 190,000 compounds, 0.69% hits;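 active = primary screen inhibition at 20 µM above a set limit, cut at about 50% in these data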;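 also: plate controls were DMSO with full reaction for no effect and wells lacking NADH for full effect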
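Assay system – diaphorase enzyme from Clostridium kluyveri · Amount – diaphorase 0.14 U/mL (working solution) · Times – reaction incubation of 16 min at room temperature · Controls – No-NADH positive control and DMSO neutral control · Signal – resorufin fluorescence 544/590 nm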
DTT redox prof: compounds producing H2O2 with reducing agent – biochemical, NIH compound library profiling, artefact control for MLSCN library redox annotation, primary screen; AID 878; 200,000 compounds, 0.03% hits; activation, % at 10 µM; DTT-dependent redox cycling H2O2, phenol red/HRP absorbance; 100% = 100 µM peroxide control, 0% = buffer;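 active = activation of at least 50% relative to the plate's high and low controls in the primary single-dose screen; inactive = activation below 50%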;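 also: compound incubated with DTT at 0.8 mM final as the reducing agent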
Diaph act CS: diaphorase activation or chemical reduction counter-screen | Diaphorase/resazurin coupled assay, resorufin fluorescence, 16 min; hits give high values; 1 = vehicle wells, 0 = NADH-free wells | activation factor at 20 µM | 190,000 compounds, 0.005% hits;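 active = diaphorase activity raised at least twofold by the compound at 20 µM; inactive = activation factor below 2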
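test system = bacterial diaphorase enzyme (C. kluyveri) | quantity = enzyme 0.07 U/mL final | reagent = NADH substrate 0.114 mM plus resazurin dye 0.1 mM, final | incubation = 16 min enzyme reaction, ambient temperature | buffer or medium = HEPES pH 7.4 buffer with MgCl2 and Tween 20 | signal = fluorescence of resorufin, 544 nm excitation, 590 nm emission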
PfGluPho conf: confirmation of Plasmodium falciparum G6PD inhibitors | shares compounds with PfG6PD inh | recombinant PfGluPho, NADPH-diaphorase-resazurin fluorescence | inhibition, % at 20 µM | 2,400 compounds, 34% hits | AID 504753;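 active = inhibition of at least 50% at 20 µM in any single replicate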;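 also: 0% = DMSO with substrate and 100% = DMSO lacking glucose-6-phosphate substrate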
Diaph ctr 10uM: diaphorase inhibition or oxidation at 10 uM NADPH. shares compounds with PfG6PD inh. diaphorase-coupled resazurin reduction, fluorescence, NADPH 10 uM. inhibition, % at 20 µM. 820 compounds, 39% hits. AID 504862;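 active = average inhibition reaching 50% or more with the compound at 20 µM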;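 also: resorufin red fluorescence formed as diaphorase reduces resazurin using NADPH; 0% = DMSO with enzyme and 100% = DMSO without enzyme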
Diaphorase 30uM: diaphorase inhibition or oxidation at 30 uM NADPH. Diaphorase/resazurin coupled assay, resorufin fluorescence. AID 504863. 820 compounds, 29% hits. shares compounds with PfG6PD inh. inhibition, % at 20 µM;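 active = inhibition averaging 50% or more, tested at 20 µM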;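 also: 0% = DMSO with enzyme and 100% = DMSO wells lacking diaphorase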
Numbers without * were called inactive; x = no result shown. The full list was thinned out, with hits kept by preference. Rule as the data show it, unless noted: active = inhibition above about 50%; inactive = the rest.

SMILES	PfG6PD inh	L major viab	G6PDH counter	Diaph inh CS	DTT redox prof	Diaph act CS	PfGluPho conf	others
O=C1CCCC(=O)N1c1ccc(N2CCN(c3ccccc3)CC2)c([N+](=O)[O-])c1	-3	-8	-5	9	0	0.9	x
CCOc1ccc(-c2c(=O)n(O)c3ccccc3[n+]2[O-])cc1	61*	x	x	x	x	x	17
N#CCSc1nnc(Cc2cccc3ccccc23)n1C1CCCCC1	-28	6	5	14	1	0.9	x
Cc1ccc(SCC(=O)OCC(=O)N(C)C2CCS(=O)(=O)C2)cc1C (stereo not given)	2	x	x	x	x	x	x
CC1(OC(=O)C2CCCC2)C(=O)C=C2C=C(c3ccsc3)N(C3CC3)C=C2C1=O (stereo not given)	80*	x	x	x	x	x	28
CCSc1nccc(-c2nn(-c3ccc(C)cc3)ccc2=O)n1	0	8	-1	20	0	0.8	x
Cc1c(C(=O)Nc2ccncc2)sc2nc(-c3ccccc3)cn12	78*	76*	-12	13	0	0.9	24
COc1ccccc1Oc1ccc(S(=O)(=O)N2CCOCC2)cc1S(=O)(=O)N1CCOCC1	10	-2	3	17	-2	0.8	x
Cc1cc(C)c2c(=O)n(CC(=O)Nc3cccc(F)c3)sc2n1	110*	x	x	x	x	x	94*	Diaph ctr 10uM=-3;Diaphorase 30uM=0
COc1c(Cl)cc(Cl)cc1CNCCO	-11	-4	12	17	0	0.8	x
O=C(CSc1nc2cc([N+](=O)[O-])ccc2n1-c1ccccc1)NCc1ccc2c(c1)OCO2	68*	-4	-15	0	0	1	-6
O=c1c(Cc2ccccc2)c(O)ccn1C1CCCCCCC1	-10	-8	0	17	0	0.8	x
Cc1cc2nc(/C(C#N)=C\c3ccc(-c4ccccc4C(=O)O)o3)[nH]c2cc1C	60*	x	x	x	x	x	46
CC1CN(C(=O)COC(=O)CSc2ccc([N+](=O)[O-])cc2)CC(C)O1 (stereo not given)	60*	x	x	x	x	x	-4
COc1ccc(NS(=O)(=O)c2cccc(C(=O)NNC(=O)c3cc(C)oc3C)c2)cc1	-24	-9	16	13	0	0.9	x
Cc1cc(NCCCCCCCNc2cc(C)nc3cc([N+](=O)[O-])ccc23)c2ccc([N+](=O)[O-])cc2n1	78*	x	x	x	x	x	12
COc1cc(OC)c(C2CC(=O)N3CN(c4ccc(C)cc4)CSC3=C2C#N)cc1OC (stereo not given)	89*	15	44	46	0	0.5	40
Cc1ccc(SCc2cc(=O)n3ccsc3n2)c(C)c1	x	-7	-8	17	0	0.8	x
CC(NC1=CC(=O)c2cccnc2C1=O)C(O)c1ccccc1 (stereo not given)	105*	x	x	x	x	x	74*	Diaph ctr 10uM=47;Diaphorase 30uM=43
COc1ccccc1CNC(=O)C1CC(c2ccccc2C(F)(F)F)=NO1 (stereo not given)	-2	x	x	x	x	x	x
C/C(=N\Nc1nc2ccccc2[nH]1)c1ccc(Cl)s1	77*	90*	-19	7	0	0.9	15
CC1CN(c2ccc(NS(=O)(=O)c3ccccc3)cc2C(=O)O)CC(C)O1 (stereo not given)	20	x	x	x	x	x	x
O=c1c2ccccc2[nH]c2ccc(F)cc12	14	40	4	10	0	0.9	x
COc1cc(C(=O)OCCNC(=O)c2ccncc2)cc(OC)c1OC	-2	-5	-1	-4	0	1	x
CC(C)Cn1c([N+](=O)[O-])nc2c1c(=O)[nH]c(=O)n2C	71*	x	x	x	x	x	55*	Diaph ctr 10uM=36;Diaphorase 30uM=37
SMILES	PfG6PD inh	L major viab	G6PDH counter	Diaph inh CS	DTT redox prof	Diaph act CS	PfGluPho conf	others
Cc1ccc(-c2csc(NC(=O)c3ccc(Br)cc3)c2C(=O)O)cc1	117*	x	x	x	x	x	53*	Diaph ctr 10uM=40;Diaphorase 30uM=35
COc1ccc(CNC(=O)CN(C(=O)CCC(=O)Nc2ccccn2)c2ccc(C)cc2)cc1	10	x	x	x	x	x	x
CC(C)(C)c1ccc(-c2n[nH]c(=S)n2-c2ccccc2)cc1	5	x	x	x	x	x	x
Clc1nssc1=Nc1nncs1	100*	x	x	x	x	x	82*	Diaph ctr 10uM=1;Diaphorase 30uM=-16
CCOc1ccc(Nc2nc3cc(S(=O)(=O)N(CC)CC)ccc3o2)cc1	62*	3	6	8	0	0.9	18
COc1ccc(C2(CNS(=O)(=O)c3ccccc3)CCOCC2)cc1	-9	41	3	6	0	0.9	x
Cc1cc(C)cc(NC(=O)C2C3C=CC4(O3)C2C(=O)N(CCCN(C)C)C4C(=O)NC2CCCC(C)C2C)c1 (stereo not given)	-6	x	x	x	x	x	x
O=C1CCCC(O)=C1C(C#Cc1ccccc1)C1=C(O)CCCC1=O	64*	9	-19	25	-2	0.7	40
Cc1cccn2c(=O)c3cc(C(=O)NC(C)C)c(=N)n(Cc4ccncc4)c3nc12	73*	15	-31	-6	-3	1.1	21
O=S(=O)(/N=C(/c1ccccc1)N1CCOCC1)c1ccc(F)cc1	-7	x	x	x	x	x	x
CCOc1ccc(C(=O)C(C)OC(=O)Cn2c(C)csc2=O)cc1 (stereo not given)	-8	x	x	x	x	x	x
COc1ccc(S(=O)(=O)Nc2nc3ccccc3nc2Nc2ccc3c(c2)OCO3)cc1	x	5	-14	11	0	0.9	x
COC(=O)C1CCN(C(=O)[C@H](C)NC(=O)C2CC(=O)N(c3ccc(F)cc3)C2)CC1 (stereo not given in full)	1	x	x	x	x	x	x
CCOc1ccccc1-n1c(=S)sc2c(=O)n(-c3ccc(F)cc3)c(SCC(=O)O)nc21	69*	x	x	x	x	x	17
CN1CCN(C(c2ccc(C(F)(F)F)cc2)c2ccc3cccnc3c2O)CC1 (stereo not given)	-2	x	x	x	x	x	x
COC(=O)CSc1nnc(CNC(=O)Cc2ccccc2)n1-c1ccccc1OC	-4	-3	2	7	0	0.9	x
COc1cccc(NC(=O)c2cnn(-c3ccccc3)c2C)c1	63*	x	x	x	x	x	22
CCCn1c(SCC(=O)Nc2cccc(S(=O)(=O)N(C)C)c2)nc2ccccc2c1=O	12	x	x	x	x	x	x
CCOC(=O)c1nc(NCc2ccccc2F)c2ccccc2n1	0	50	10	-12	-2	1.1	x
COc1ccccc1N1CCN(/N=C/c2ccc(O)c(O)c2)CC1	59*	0	38	70*	-1	0.3	46
CN=c1sc2c(n1C)C(=O)c1ccccc1C2=O	72*	x	x	x	x	x	18
O=C(Nc1ncccc1O)c1cccc(S(=O)(=O)N2CCc3ccccc32)c1	-26	-8	14	30	1	0.7	x
Cc1ccc([C@H]2C[C@H](O)[C@@H](n3cc(COC(=O)c4ccccc4)nn3)CN2C(=O)c2cccs2)cc1	-8	x	x	x	x	x	x
CS(=O)(=O)c1ccc(C(=O)N2CCN(Cc3ccccc3)CC2)cc1	10	-3	6	13	0	0.9	x
